# Compound activity as filed in PubChem.
# Most compounds without a hit are left out; they make up all but 2.3% or so of the library.
# DSG3 Ab inh – blocks pemphigus antibody binding to human desmoglein-3 | P32926 | DSG3-coupled beads, scFv-anti-DSG3-GFP binding, flow cytometry; active compounds read low | binding (percent of control), % at 10 µM | 310,000 tested, 0.48% active;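 active means binding more than 3 SD below its plate's average and above zero; inconclusive means below that plate limit but binding exactly zero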;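 further: hits lower antibody fragment binding to DSG3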
# T cell modulator – T cell immune modulators affecting CD8 T cell-vesicle binding; 2C CD8+ T cell-vesicle binding, flow cytometry; active compounds read low; response (vesicle binding), % at 7 µM; 330,000 tested, 0.068% active; AID 2052;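 active means response, share of CD8 T cells binding vesicles, and their 90th percentile fluorescence all below set limits, cut at about 80% in these data, passing the limit was not always enough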;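 further: values below 100% mean blocked vesicle binding to the CD8+ T cells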
#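 Also added: QL9-peptide-loaded Drosophila micro-vesicles bearing Ld, ICAM-1 and B7-1; Test system: purified 2C TCR transgenic mouse naive CD8+ T cells; Measured by: cytometric PE anti-B7-1 and Alexa647 anti-CD8 signals after 1% paraformaldehyde fixation; Timing: binding step 1.5 h, 37 °C, antibody labelling 20 min, ice.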
# CHT block – inhibits the human high affinity choline transporter. CHT-expressing cells, membrane potential dye, choline response; active compounds read low. B-score at 10 µM. 310,000 tested, 0.86% active;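 active means B-score over 3 SD under the library average, and starting fluorescence ratio not unusually high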;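 further: choline stimulus applied at its EC90 after an EC20 pre-addition; B-score computed on integrated fluorescence ratio after choline addition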
# GPR7 antag – antagonists of human GPR7 (neuropeptides B/W receptor 1) | 290,000 tested, 1.1% active | P48145 | GPR7-expressing cells, fluorescence antagonist assay | inhibition, % at 4.4 µM | AID 1861; in the data active means inhibition above about 16%, passing the limit was not always enough;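 further: cells stimulated with the agonist NPW; 0% = agonist with vehicle and 100% = vehicle without agonist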
# p-CIP stab down – p/CIP protein destabilization. Q05BA5. decrease of EGFP signal, % at 10 µM. 290,000 tested, 0.01% active. F442A p/CIP-EGFP cells, EGFP fluorescence, 16 h;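 active means EGFP signal decrease of at least 30% at 10 µM or well 3 SD below plate mean, unless failing retest; inactive means the rest, including hits failing retest or dose response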
# CHT PAM – allosteric activators of human choline transporter CHT | Q9GZV3 | CHT-expressing cells, membrane potential dye, choline EC20; active compounds read high; LV-AA mutant CHT in HEK293 cells | B-score at 10 µM | 310,000 tested, 0.49% active | AID 488977;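 active means initial fluorescence not abnormally high and integrated response B-score, plate-corrected, over 3 SD above library mean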
# GPR7 antag cf – confirmation of human GPR7 antagonists; AID 1952; inhibition, % at 4.4 µM; 2,400 tested, 52% active; shares compounds with GPR7 antag; GPR7-expressing cells, calcium fluorescence antagonist mode; in the data active means inhibition above about 24%;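 further: stimulated with the GPR7 agonist NPW; 0% = agonist plus vehicle and 100% = vehicle alone without agonist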
# MCHR1 antag – MCHR1 (human) antagonism in GPR7 counter-screen; shares compounds with GPR7 antag; MCHR1-expressing cells, fluorescence antagonist assay; inhibition, % at 4.4 µM; 2,400 tested, 62% active; in the data active means inhibition above about 22%;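 further: 0% = vehicle with agonist and 100% = vehicle without agonist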
# The depositor's hits bear a star; i = inactive; ? = inconclusive; / = no result shown.
SMILES,DSG3 Ab inh,T cell modulator,CHT block,GPR7 antag,p-CIP stab down,CHT PAM,GPR7 antag cf,MCHR1 antag
CC1(C)CN(c2cccc(C#N)c2)C1=O,102,273,i,-2,8,i,/,/
CS(=O)c1nc(-c2ccc(Br)cc2)cc(-c2ccccc2)c1C#N (centres undefined),110,372,i,54*,-11,i,97*,101*
O=c1ccc2c(ccc3ncccc32)o1,107,/,/,/,/,/,/,/
Cc1ccccc1NC(=O)CNC(=O)N1CC(=O)Nc2ccccc21,99,/,/,/,/,/,/,/
CC(NCc1ccc(OCc2ccc(Cl)cc2)cc1)C(O)c1ccccc1 (centres undefined),107,244,i,27*,-2,i,58*,81*
CC1NC(C)(C)Cc2c1ccc1ccccc21 (centres undefined),91,292,i,-1,-4,i,/,/
COC(=O)c1cc2ccccn2c2c(C(=O)OC)c(C(=O)OC)cc1-2,103,144,i,31*,0,i,-3,22*
O=c1[nH]nnc2c1cnn2-c1ccccc1,91,/,/,/,/,/,/,/
CC1(C)CSC(=NCCc2ccccc2)N1,95,188,i,-4,-13,i,/,/
O=C(NCC(c1ccco1)N1CCc2ccccc21)c1ccc([N+](=O)[O-])cc1 (centres undefined),114,269,i,/,/,i,/,/
COc1ccc(NS(=O)(=O)c2ccc(OC)c(N(C)S(=O)(=O)c3ccc(Cl)cc3)c2)cc1,123,788,i,27*,-6,i,29*,52*
COC(=O)c1ccc(NC(=O)c2nc(S(=O)(=O)Cc3cccc(C)c3)ncc2Cl)cc1,124,101,i,32*,-14,i,72*,86*
O=C(Nc1ccc(Cl)cc1)Nc1nc(-c2ccccc2O)cs1,85,491,i,31*,-5,i,67*,62*
CC(C)c1ccc(NC(=O)[C@H](Cc2c[nH]c3ccccc23)NC(=O)[C@@H]2Cc3ccccc3CN2)cc1,95,425,i,27*,-3,i,7,3
COc1ccc(NC(=O)CCS(=O)(=O)c2ccccc2Cl)cc1S(=O)(=O)Nc1ccc(Cl)cc1,107,50,i,25*,11,i,23,25*
CS(=O)(=O)Nc1ccc2c(c1)[C@@H]1C[C@@H](CC(=O)NCc3cccnc3)O[C@H](CO)[C@@H]1O2,99,/,/,/,/,/,/,/
O=C(NCCc1ccccc1)C1CCN(Cc2cccc3ccccc23)CC1,96,181,i,28*,-4,i,4,10
Cc1ccc(NC(=S)NC(=O)Cc2ccccc2)c(O)c1,92,211,i,29*,-3,i,42*,29*
Cc1ccc(NC2CCCN(C(=O)c3cc(C(C)C)nn3C)C2)cc1C (centres undefined),99,/,/,/,/,/,/,/
COc1cccc(Oc2ccc(S(=O)(=O)N3CCCC3)cc2[N+](=O)[O-])c1,96,371,i,31*,-14,i,-5,15
Cc1ccc(NC(=O)CSCC(=O)Nc2nnc(C3CC3)s2)cc1,99,546,i,/,/,i,/,/
Cc1ccc(N2CC(C(=O)Nc3cc(S(=O)(=O)N4CCCCC4)ccc3C)CC2=O)cc1 (centres undefined),108,/,/,/,/,/,/,/
COc1ccccc1NS(=O)(=O)c1cc(C(=O)NC2CC(C)(C)NC(C)(C)C2)ccc1Cl,106,/,/,/,/,/,/,/
CN1C(=O)C(O)(CC(=O)/C=C/C=C/c2ccccc2)c2ccccc21 (centres undefined),97,568,i,23*,-12,i,-16,10
